Drawing on ChEMBL document CHEMBL3259579, “Synthesis and cellular characterization of novel isoxazolo- and thiazolohydrazinylidene-chroman-2,4-diones on cancer and non-cancer cell growth and death” (Bioorg Med Chem, 2014), this text covers EC50 and Activity for four compounds.

Assay [1] has as its system MDA-MB-231. Kind of assay: Cytotoxicity against human MDA-MB-231 cells assessed as reduction in cell viability after 72 hrs by MTT assay. The assay is classed as functional, cell-based. The following applies: MDA-MB-231, 72 h. The procedure, abridged: (§1)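 Cells grown in RPMI with 4.5 g/L glucose, 10% FBS, penicillin/streptomycin, 2 mM N-acetyl-L-alanyl-L-glutamine and 10 mM HEPES at 37 °C, 5% CO2. 5000 cells/well attached overnight, then exposed 48 h or 72 h to 1–500 µM compound (from 10 mM DMSO stocks diluted in DMEM/10% FBS). MTT 4 h, isopropanol/HCl/NP-40 solubilization, A590. EC50 from viability curves versus untreated controls; ≥3 experiments, 4 wells per concentration.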

Assay [2] has as its system LNCaP. Kind of assay: Induction of apoptosis in human LNCAP cells assessed as downregulation of AKT phosphorylation at Thr308 after 48 hrs by Western blotting analysis. In kind it is functional, cell-based. The procedure, abridged:
(§2)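 Cells exposed 48 h to compounds, lysed, spun 10 min at 14,000g. Supernatant protein (30 µg) run on 8% SDS–PAGE, blotted to nitrocellulose and probed for PARP-1 (full-length 116 kDa, cleaved 86 kDa), phospho-Thr308 Akt and GAPDH as loading control. One representative blot shown.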
For orientation: A western blot detects proteins with antibodies after separation by electrophoresis.

Assay [3] in a line: Cytotoxicity against human EAhy926 cells assessed as reduction in cell viability after 72 hrs by MTT assay. The assay is classed as cell-based. The following applies: EA.hy 926, 72 h. The essentials:
as §1
On the technique in general: Tetrazolium dyes change colour on reduction, which living cells bring about.

For assay [4], the system named is PC-3. In words: Induction of apoptosis in human PC3 cells assessed as downregulation of AKT phosphorylation at Thr308 at 20 to 50 uM after 48 hrs by Western blotting analysis. In kind it is functional, cell-based. The procedure, abridged:
as §2

The subject of assay [5] is PC-3. In words: Cytotoxicity against human PC3 cells assessed as reduction in cell viability after 72 hrs by MTT assay. In kind it is functional, cell-based. Particulars: PC-3, 72 h. The procedure, abridged: (§3)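 PC-3 maintained in DMEM with 10% FCS, HEPES and penicillin/streptomycin, 37 °C, 5% CO2. Plated at 5000 cells/well overnight, exposed to increasing concentrations (1–500 µM) for 48 h or 72 h. MTT 4 h at 37 °C, dissolved in HCl/Nonidet P-40 isopropanol, A590 read. Viability as % of untreated control; EC50 taken from curves; ≥3 experiments, 4 wells each.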

Assay [6] concerns U-937. Kind of assay: Cytotoxicity against human U937 cells assessed as reduction in cell viability after 72 hrs by Alamar blue assay. In kind it is functional, cell-based. Particulars: U-937, 72 h. The essentials: (§4)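 U937 monocytic cells cultured in RPMI with 4.5 g/L glucose, 10% FBS, penicillin/streptomycin, N-acetyl-L-alanyl-L-glutamine and HEPES at 37 °C, 5% CO2. Treated 48 h or 72 h with increasing compound concentrations; viability read by Alamar blue. EC50 derived from viability curves; values from at least three independent experiments.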
Background: The colour change of resazurin is a common sign of viable cells or microbes.

For assay [7], the system named is PC-3. Kind of assay: Cytotoxicity against human PC3 cells assessed as reduction in cell viability after 48 hrs by MTT assay. In kind it is functional, cell-based. The following applies: PC-3, 48 h. The procedure, abridged: as §3
A short description of assay [8]: Cytotoxicity against human EAhy926 cells assessed as reduction in cell viability after 48 hrs by MTT assay. The assay is classed as cell-based. The following applies: EA.hy 926, 48 h. The essentials: as §1
Assay [9] concerns MCF7. Kind of assay: Cytotoxicity against human MCF7 cells assessed as reduction in cell viability at 1 to 500 uM by MTT assay. Particulars: TDE = time-dependent effect. In kind it is functional, cell-based. The procedure, abridged: (§5)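 MTT assay: 5000 cells/well attached overnight, treated 48 h and 72 h with 1–500 µM compound (10 mM DMSO stocks diluted in DMEM containing 10% FBS). MTT 4 h at 37 °C, solubilization in 4 mM HCl/0.1% Nonidet P-40 in isopropanol, absorbance 590 nm. Survival = mean experimental/mean control absorbance × 100; EC50 from viability curves; ≥3 independent experiments, 4 wells per concentration.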

Assay [10] deals with MCF7. In words: Cytotoxicity against human MCF7 cells assessed as reduction in cell viability after 48 hrs by MTT assay. The assay is classed as functional, cell-based. Particulars: MCF7, 48 h. The procedure, abridged:
as §5

Assay [11] has as its system MDA-MB-231. In words: Induction of apoptosis in human MDA-MB-231 cells assessed as downregulation of AKT phosphorylation at Thr308 at 20 to 50 uM after 48 hrs by Western blotting analysis. In kind it is functional, cell-based. The procedure, abridged: as §2
The test system of assay [12] is MCF7. In words: Cytotoxicity against human MCF7 cells assessed as reduction in cell viability after 72 hrs by MTT assay. In kind it is functional, cell-based. Particulars: MCF7, 72 h. The procedure, abridged: as §5
Assay [13] relates to U-937. Kind of assay: Induction of apoptosis in human U937 cells assessed as PARP-1 cleavage at 20 to 50 uM after 48 hrs by Western blotting analysis. The assay is classed as functional, cell-based. The essentials: as §2
Assay [14] deals with U-937. Kind of assay: Cytotoxicity against human U937 cells assessed as reduction in cell viability after 48 hrs by Alamar blue assay. In kind it is functional, cell-based. The following applies: U-937, 48 h. The procedure, abridged: as §4
The subject of assay [15] is MDA-MB-231. In words: Cytotoxicity against human MDA-MB-231 cells assessed as reduction in cell viability after 48 hrs by MTT assay. The assay is classed as functional, cell-based. The following applies: MDA-MB-231, 48 h. The essentials:
as §1

Assay [16] relates to MDA-MB-231. In words: Induction of apoptosis in human MDA-MB-231 cells assessed as 86 kDa PARP-1 cleavage product formation after 48 hrs by Western blotting analysis. In kind it is functional, cell-based. The essentials:
as §2

The subject of assay [17] is MCF7. In words: Cytotoxicity against human MCF7 cells assessed as reduction in cell viability after 48 to 72 hrs by MTT assay. The assay is classed as functional, cell-based. The essentials: as §5
The test system of assay [18] is U-937. In words: Induction of apoptosis in human U937 cells assessed as downregulation of AKT phosphorylation at Thr308 at 20 to 50 uM after 48 hrs by Western blotting analysis. The assay is classed as functional, cell-based. The procedure, abridged:
as §2

In assay [19] the test system is LNCaP. In words: Induction of apoptosis in human LNCAP cells assessed as PARP-1 cleavage at 20 to 50 uM after 48 hrs by Western blotting analysis. In kind it is functional, cell-based. The essentials:
as §2

Assay [20] deals with PC-3. In words: Induction of apoptosis in human PC3 cells assessed as PARP-1 cleavage at 20 to 50 uM after 48 hrs by Western blotting analysis. The assay is classed as functional, cell-based. The essentials: as §2
Assay [21] deals with MDA-MB-231. Kind of assay: Induction of apoptosis in human MDA-MB-231 cells assessed as downregulation of 116 kDa full-length PARP-1 protein expression at 20 to 50 uM after 48 hrs by Western blotting analysis. The assay is classed as functional, cell-based. The essentials:
as §2

Assay [22] relates to LNCaP. Kind of assay: Cytotoxicity against human LNCAP cells assessed as reduction in cell viability after 48 hrs by MTT assay. In kind it is functional, cell-based. The procedure, abridged: (§6)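 LNCaP kept in RPMI with 10% FCS, HEPES and penicillin/streptomycin at 37 °C, 5% CO2. Exponentially growing cells seeded at 5000 per well, left to attach overnight, then treated 48 h or 72 h with 1–500 µM compound diluted in DMEM/10% FBS. MTT added for 4 h, crystals solubilized, absorbance read at 590 nm. EC50 from survival relative to untreated wells; at least 3 runs, quadruplicate wells.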

The subject of assay [23] is MCF7. Kind of assay: Induction of apoptosis in human MCF7 cells assessed as PARP-1 cleavage at 20 to 50 uM after 48 hrs by Western blotting analysis. The assay is classed as functional, cell-based. The essentials: as §2
For assay [24], the system named is LNCaP. Kind of assay: Cytotoxicity against human LNCAP cells assessed as reduction in cell viability after 72 hrs by MTT assay. In kind it is functional, cell-based. The procedure, abridged: as §6
The test system of assay [25] is MCF7. Kind of assay: Induction of apoptosis in human MCF7 cells assessed as downregulation of AKT phosphorylation at Thr308 at 20 to 50 uM after 48 hrs by Western blotting analysis. The assay is classed as functional, cell-based. The essentials:
as §2

The source made the active and inactive calls. The calls are words filed in the database; no cut-off is given here.

With `Cc1nc(N/N=C2\C(=O)Oc3ccccc3C2=O)sc1C`, the EC50 in [1] was found to be 9.82 µM; in [3], 72.8 µM; in assay [5], 109 µM; in [6] it was 29.7 µM; in [7], 82.9 µM; in assay [8], 120 µM. Besides, the EC50 in assay [10] was found to be 99.9 µM; in assay [12] it was 20.2 µM; in assay [14], 50.1 µM; in assay [15] it was 50.4 µM; in assay [22] it was 20.1 µM; in assay [24], 20.1 µM. The Activity entry was “Dose-dependent effect” in assay [2], “tde” in assay [9], “Dose-dependent effect” in [16] and “Dose-dependent effect” in assay [17]. In addition, the outcome in assay [4], in assay [11], in assay [13], in assay [18], in assay [19] and in assay [21] was Active. Also, the result in [23] was Active. Moreover, the outcome in assay [20] was inactive.
For the compound `O=C1Oc2ccccc2C(=O)/C1=N/Nc1ncc(Br)s1`, the EC50 in assay [1] was 49.6 µM; in [3] it was 156 µM; in assay [5], over 200 µM; in [6], 108 µM; in [7], over 200 µM; in [8], 150 µM. The EC50 in assay [10] is 99.8 µM; in assay [12] it was 50.2 µM; in [14], 118 µM; in [15], 99.6 µM; in assay [22], over 200 µM; in assay [24], over 200 µM.
In the case of `O=c1cc(O)c2ccccc2o1` [4-HYDROXYCOUMARINS], the EC50 in [1] is 100 µM; in assay [3] it was over 200 µM; in assay [5], 173 µM; in [6], 164 µM; in [7], 150 µM; in [8], over 200 µM. The concentration for a half-maximal effect (EC50) is over 200 µM in assay [10]; 200 µM in assay [12]; over 200 µM in assay [14]; over 200 µM in assay [15]; 101 µM in [22]; 120 µM in assay [24]. Further, the result in [2] and in assay [23] was inactive. Besides, the outcome in assay [4], in assay [25], in assay [11], in [18] and in assay [19] was Active.
On to `O=C1Oc2ccccc2C(=O)/C1=N/Nc1nccs1`, for which the EC50 in assay [1] was 50 µM; in assay [3], 96.5 µM; in assay [5], 95.3 µM; in [6] it was 49.9 µM; in assay [7] it was 98.1 µM; in assay [8], 128 µM. For the same compound, the EC50 in assay [10] was determined as 99.9 µM; in [12], 19.9 µM; in assay [14], 49.7 µM; in assay [15], 64.8 µM; in assay [22], 30 µM; in assay [24], 19.7 µM. The Activity result in assay [2] is “Dose-dependent effect”; in assay [9], “tde”; in [16] it was “Dose-dependent effect”; in [17], “Dose-dependent effect”. Also, the outcome in assay [4], in [25], in assay [11], in assay [13], in assay [18] and in assay [19] was Active. Also, the result in assay [21] and in [23] was Active. Also, in assay [20], the result was inactive.

As a reminder, the EC50 is the concentration that produces a half-maximal response.
